Measurements as given in ChEMBL document CHEMBL4020824, “Discovery of Potent and Orally Bioavailable Dihydropyrazole GPR40 Agonists” (J Med Chem, 2018).
Active and inactive are the calls of the source. The calls are words filed in the database; no cut-off is given here.

What was measured:
[1] = molecular target: T1, Free fatty acid receptor 1 (Homo sapiens, UniProt O14842); experiment: Agonist activity at human GPR40 expressed in CHOA12 cells assessed as induction of Ca2+ mobilization by FLIPR assay; assay type: functional, cell-based
T1 sequence (O14842 whole entry): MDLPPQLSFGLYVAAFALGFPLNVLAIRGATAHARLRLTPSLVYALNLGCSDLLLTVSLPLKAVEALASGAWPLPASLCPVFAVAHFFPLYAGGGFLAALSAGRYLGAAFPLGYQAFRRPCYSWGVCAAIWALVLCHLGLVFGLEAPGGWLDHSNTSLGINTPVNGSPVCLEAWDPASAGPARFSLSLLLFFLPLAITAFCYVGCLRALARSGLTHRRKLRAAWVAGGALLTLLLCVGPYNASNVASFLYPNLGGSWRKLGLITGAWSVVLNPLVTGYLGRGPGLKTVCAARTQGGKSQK

[2] = molecular target: T1, Free fatty acid receptor 1; experiment: Agonist activity at human GPR40 expressed in CHOA12 cells assessed as induction of Ca2+ mobilization at 8.3 uM by FLIPR assay relative to compound 2; assay type: functional, cell-based
Liver [3] = experiment: Drug level in human liver microsomes treated with 2-((4S,5S)-1-(4-((1-(2-Fluoro-5-methoxyphenyl)piperidin-4-yl)-oxy)phenyl)-4-methyl-3-(trifluoromethyl)-4,5-dihydro-1H-pyrazol-5-yl)acetic acid at 1 to 3 uM incubated for 20 mins in presence of NADPH measured after 90 mins by LC/MS/MS analysis; assay type: ADME, microsome
Method in brief: (§1)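 Human or rat liver microsomal incubations. The read-outs were % parent remaining, % D-ring dealkylation metabolites, % GSH adducts, and half-life (min). The metabolites followed were CYP450-mediated oxidative de-alkylation products (phenols) and GSH conjugates.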

Liver [4] = experiment: Drug level in rat liver microsomes treated with 2-((4S,5S)-1-(4-((1-(2-Fluoro-5-methoxyphenyl)piperidin-4-yl)-oxy)phenyl)-4-methyl-3-(trifluoromethyl)-4,5-dihydro-1H-pyrazol-5-yl)acetic acid at 1 to 3 uM incubated for 20 mins in presence of NADPH measured after 90 mins by LC/MS/MS analysis; assay type: ADME, microsome; method in brief: as §1

Compound | EC50 [1] [µM] | other results
COc1cc(N2CC[C@@H](Oc3ccc(N4N=C(C(F)(F)F)[C@@H](C)[C@@H]4CC(=O)O)cc3)[C@H](F)C2)c(Cl)cn1 | 0.18 | 
C[C@@H]1C(C(F)(F)F)=NN(c2ccc(OC3CCN(c4cccc(F)n4)CC3)cc2)[C@H]1CC(=O)O | 0.39 to 0.86 | 
COc1ccc(F)c(N2CCC(Oc3ccc(N4C[C@H](C(F)(F)F)C[C@@H]4CC(=O)O)cc3)CC2)c1 |  | Activity [2]: Active
CCOc1ccc(F)c(N2CCC(Oc3ccc(N4N=C(C(F)(F)F)[C@@H](C)[C@@H]4CC(=O)O)cc3)CC2)c1 | 0.22 | 
CCc1ccc(F)c(N2CCC(Oc3ccc(N4N=C(C(F)(F)F)[C@@H](C)[C@@H]4CC(=O)O)cc3)CC2)c1 | 0.45 to 0.72 | 
C[C@@H]1C(C(F)(F)F)=NN(c2ccc(OC3CCN(c4cc(O)ccc4F)CC3)cc2)[C@H]1CC(=O)O |  | Drug uptake (Liver [3]): Metabolite_Detected; Drug uptake (Liver [4]): Metabolite_Detected
COc1ccc(C#N)c(N2CCC(Oc3ccc(N4N=C(C(F)(F)F)[C@@H](C)[C@@H]4CC(=O)O)cc3)CC2)c1 | 0.68 | 
COc1ccc(F)c(N2CC[C@H](COc3ccc(N4C[C@H](C(F)(F)F)C[C@@H]4CC(=O)O)cc3)C2)c1 |  | Activity [2]: Active
COc1ccc(F)c(N2CCC(Oc3ccc(N4C[C@H](C(F)(F)F)C[C@@H]4CC(=O)O)cc3)C2)c1 (some centres undefined) | 2.83 to 5.36 | Activity [2]: Active
C[C@@H]1C(C(F)(F)F)=NN(c2ccc(OC3CCN(c4cc(Cl)ccc4Cl)CC3)cc2)[C@H]1CC(=O)O | 0.25 | 
COc1cc(N2CCC(Oc3ccc(N4N=C(C(F)(F)F)[C@@H](C)[C@@H]4CC(=O)O)cc3)CC2)c(F)cn1 | 0.15 to 0.18 | 
COc1ccc(F)c(N2CC[C@@H](Oc3ccc(N4N=C(C(F)(F)F)[C@@H](C)[C@@H]4CC(=O)O)cc3)[C@H](F)C2)c1 | 0.07 | 
